From BindingDB's records for doi:10.1016/j.ejmech.2011.01.042 (Ludwig-Maximilians-University Munich, 2011)
Counter-ions that a name gives are not always drawn.

Key:
[1] = biological target: T1, Sodium- and chloride-dependent GABA transporter 2 (Mus musculus, UniProt P31649); assay: Inhibition of mouse GAT2-mediated [3H]GABA uptake expressed in human HEK cells
T1 sequence (P31649 whole entry): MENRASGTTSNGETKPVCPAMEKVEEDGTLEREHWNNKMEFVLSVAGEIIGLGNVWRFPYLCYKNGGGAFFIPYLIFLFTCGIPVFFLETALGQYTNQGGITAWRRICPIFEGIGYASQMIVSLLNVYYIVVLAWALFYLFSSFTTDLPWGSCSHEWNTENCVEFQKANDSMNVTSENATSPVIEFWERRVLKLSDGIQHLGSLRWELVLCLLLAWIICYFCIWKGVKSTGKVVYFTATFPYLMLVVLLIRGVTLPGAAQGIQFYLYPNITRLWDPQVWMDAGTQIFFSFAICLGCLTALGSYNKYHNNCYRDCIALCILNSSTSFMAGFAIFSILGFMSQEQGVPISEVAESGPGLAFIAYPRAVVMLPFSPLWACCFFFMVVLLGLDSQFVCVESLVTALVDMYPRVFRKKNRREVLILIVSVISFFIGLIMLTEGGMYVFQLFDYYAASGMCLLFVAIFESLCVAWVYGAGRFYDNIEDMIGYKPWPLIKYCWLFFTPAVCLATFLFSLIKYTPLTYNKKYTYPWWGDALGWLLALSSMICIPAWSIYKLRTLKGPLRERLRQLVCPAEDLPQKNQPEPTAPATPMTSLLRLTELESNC
Outline: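 The value is pIC50, given as mean ± SEM of three independent experiments, each run in triplicate. Where only two experiments were run, uptake is reported rather than pIC50.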

[2] = biological target: T2, Sodium- and chloride-dependent GABA transporter 3 (Mus musculus, UniProt P31650); assay: Inhibition of mouse GAT3-mediated [3H]GABA uptake expressed in human HEK cells assessed as specific binding remaining at 1 mM
T2 sequence (P31650 whole entry): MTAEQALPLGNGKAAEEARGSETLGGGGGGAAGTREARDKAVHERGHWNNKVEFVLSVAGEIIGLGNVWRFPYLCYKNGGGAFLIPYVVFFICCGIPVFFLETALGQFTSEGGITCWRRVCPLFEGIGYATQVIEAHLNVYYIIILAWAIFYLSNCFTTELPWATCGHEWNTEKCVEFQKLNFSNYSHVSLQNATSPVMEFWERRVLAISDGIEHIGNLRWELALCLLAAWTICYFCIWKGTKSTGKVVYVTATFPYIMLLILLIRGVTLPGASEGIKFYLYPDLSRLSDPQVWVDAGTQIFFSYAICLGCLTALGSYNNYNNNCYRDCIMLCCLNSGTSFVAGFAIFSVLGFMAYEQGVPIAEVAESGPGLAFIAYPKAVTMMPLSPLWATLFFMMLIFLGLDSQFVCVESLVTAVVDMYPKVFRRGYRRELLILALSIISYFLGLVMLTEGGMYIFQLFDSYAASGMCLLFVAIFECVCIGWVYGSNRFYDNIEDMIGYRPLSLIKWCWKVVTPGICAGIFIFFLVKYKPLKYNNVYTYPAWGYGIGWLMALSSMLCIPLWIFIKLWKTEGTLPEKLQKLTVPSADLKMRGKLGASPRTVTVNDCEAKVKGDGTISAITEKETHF

SMILES	IC50 [1] [µM]	IC50 [2] [µM]
COc1ccc(C2(O)CCN(CCCn3c4ccccc4c4ccccc43)CC2)cc1 [1-(3-(9H-carbazol-9-yl)propyl)-4-(4-methoxyphenyl)piperidin-4-ol]	1.4	–
Cc1ccsc1C(=CCCN(C)C1CCCc2o[nH]c(=O)c21)c1sccc1C (stereo not drawn) [4-((4,4-bis(3-methylthiophen-2-yl)but-3-enyl)(methyl)amino)-4,5,6,7-tetrahydrobenzo[d]isoxazol-3-ol]	22	–
O=C(O)CCCCCCn1ccnc1 [7-Imidazol-1-yl-heptanoic acid; hydrochloride]	–	776
